Reference: article PMC6047365 (Biochemistry and Biophysics Reports, 2018)
Read-outs that look alike come from different tables or passages of the source.

Columns and labels:
DENV RNA replication = test: DENV/Gaussia luciferase; format: cell-based; conditions: Dengue virus, BHK-21, 72 h, read-out: EC50 DENV
In short: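 BHK-21 cells were seeded at 1×10^4 per well in triplicate and transfected with the DENV replicon plasmid DGL2. At 24 h post-transfection they were treated with several concentrations of test compound for 72 h, then Gaussia luciferase was measured. Signal was expressed relative to untreated cells (100%), mean±SD of triplicates, and EC50 was derived.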

HEV RNA replication = test: HEV/NanoLuc luciferase; format: cell-based; conditions: Hepatitis E virus, PLC-PRF-5, 72 h, read-out: EC50 HEV
In short: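 HEV replicon RNA was electroporated into PLC/PRF/5 cells, which were plated at 2.5×10^4 per well in triplicate. Cells were treated with several concentrations of test compound for 72 h, and NanoLuc was read by Nano-Glo. Signal was taken relative to untreated cells (100%), mean±SD of triplicates, and EC50 was derived.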

HCV RNA replication [1] = conditions: read-out: EC50 HCV (HuH-7), HuH-7 cell-derived assays, cited from earlier work
[2] = test system: HBV/NL, covalently closed circular DNA formation to translation of viral mRNAs; test: HBV/NL reporter assay, after entry to translation steps; format: cell-based, hepatitis B virus; conditions: HBV/NL-infected HepG2/NTCPmyc cells, NL activity
[3] = CellTiter 96 AQueous one solution cell proliferation assay; format: cell-based; conditions: human, PLC/PRF/5 cells
In short: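 PLC/PRF/5 cells seeded at 2.5×10^4 per well in triplicate and exposed to several concentrations of test compound for 72 h. Viability was read by the CellTiter 96 AQueous one solution assay. Values were taken relative to untreated cells (100%), given as mean±SD of triplicates, and CC50 was derived from the curves.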

HCV RNA replication [4] = conditions: read-out: EC50 HCV (Li23), Li23 cell-derived assays, cited from earlier work
[5] = Cell count after trypan blue dye treatment; format: cell-based; conditions: human, HepG2/NTCP cells
HBV = HBV replication assay; format: cell-based; conditions: Hepatitis B virus, HepG2, read-out: EC50 HBV
In short: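 Inoculum was HBV from HepG2.2.15 supernatant, given at 1000 genome equivalents/cell in medium with 4% PEG8000 and 2% DMSO for 24 h. Medium was then replaced and cells were cultured 8 days. Cellular DNA was extracted and HBV DNA quantified by real-time qPCR. Results were taken relative to untreated cells (100%), mean±SD of triplicates.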

[6] = compared with N-89; ref [3]; cited from earlier work
Li23 = conditions: read-out: CC50 HCV (Li23), Li23 cell-derived assays, cited from earlier work
HuH-7 = conditions: read-out: CC50 HCV (HuH-7), HuH-7 cell-derived assays, cited from earlier work
JEV RNA replication = test: JEV replicon Firefly luciferase; format: cell-based; conditions: Japanese encephalitis virus, 72 h, read-out: EC50 JEV
In short: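 JEV replicon cells (BHKMuarPACLuc rep, maintained with puromycin 10 μg/ml) were seeded at 1×10^5 per well in triplicate. They were treated with several concentrations of test compound for 72 h, then firefly luciferase was measured. Activity was expressed relative to untreated cells (100%), mean±SD of triplicates, and EC50 was derived.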

HBV/NL virus entry = test: HBV/NL reporter assay, entry step; format: cell-based, hepatitis B virus; conditions: HBV/NL-infected HepG2/NTCPmyc cells, NL activity
In short: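 Reporter HBV/NL virus came from supernatant of HepG2 cells cotransfected with pUC1.2HBV/NL and pUC1.2HBVΔε. HepG2/NTCPmyc cells were infected at 10–100 genome equivalents with 4% PEG8000 and 2% DMSO overnight, with test compound applied per the entry-step schedule. NanoLuc activity was read with Nano-Glo, relative to untreated cells (100%), mean±SD of triplicates. P was computed vs. untreated.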

Compound	EC50 (DENV RNA replication) [µM]	EC50 (HEV RNA replication) [µM]	EC50 (HCV RNA replication [1]; ref Ueda et al. [4]) [µM]	Effect on the process of covalently closed circular DNA formation to translation of viral mRNAs [2]	CC50 at 72 h [3] [µM]	EC50 (HCV RNA replication [4]; ref Ueda et al. [4]) [µM]	CC50 at 9 days [5] [µM]	EC50 (HBV) [µM]	Water solubility [6]	CC50 (Li23; ref Ueda et al. [4]) [µM]	CC50 (HuH-7; ref Ueda et al. [4]) [µM]	EC50 (JEV RNA replication) [µM]	Effect on the process of virus entry (HBV/NL virus entry)	EC50 (HCV RNA replication [1]; ref Mori et al. [16]) [µM]	EC50 (HCV RNA replication [4]; ref Mori et al. [16]) [µM]	CC50 (Li23; ref Mori et al. [16]) [µM]	CC50 (HuH-7; ref Mori et al. [16]) [µM]
OCCCCCCC1COOC2(CCCCCCCCCCC2)OOC1 [N-251, 6-(1,2,6,7-tetraoxaspiro[7.11]nonadec-4-yl)hexan-1-ol]	6.5	13	0.14 to 0.98	not inhibited	56	0.059 to 0.29	16	1.9	higher water solubility than N-89	1.1 to 2.8	0.49 to 3.8	15	did not prevent the process of virus entry	–	–	–	–
NC(=O)c1ncn([C@@H]2O[C@H](CO)[C@@H](O)[C@H]2O)n1 [RBV, Ribavirin, reference compound]	15	19	–	–	> 100	–	> 100	> 100	–	–	–	22	–	> 100	8.7 to 15.9	> 100	> 100
